In article PMC11589143 (Nature Communications, 2024):
pKd: −log10 of the molar value.

Key:
[1] = test system: His-tagged WT Mina53; test: In vitro demethylation, dot blotting, WT Mina53; assay type: biochemical; conditions: 2 h at 37 °C, cofactors
[2] = test system: inactive mutant (H179Y/D181G/H240Y) of Mina53; test: In vitro demethylation, dot blotting, inactive mutant Mina53; assay type: biochemical; conditions: 2 h at 37 °C, cofactors
[3] = biological target: FITC-conjugated H4R3me2a peptide; test: MST
[4] = test system: WT Mina53; test: LC-MS of in vitro demethylation products, WT Mina53; assay type: biochemical; conditions: high-resolution MS
Summary of the method: (§1)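 Reaction mixtures were brought to 0.2% TFA and 2% acetonitrile (final) and desalted on C18 ZipTips (activated in 80% acetonitrile/0.1% TFA, equilibrated in 0.1% TFA). Separation was on an HSS T3 UPLC column with 0.1% formic acid in water versus acetonitrile/0.1% formic acid. Detection used positive-mode ESI TOF MS scanning 400-1500 m/z, and relative peptide abundance was compared.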

[5] = test system: catalytically inactive mutant Mina53; test: LC-MS of in vitro demethylation products, mutant Mina53; assay type: biochemical; conditions: high-resolution MS
Summary of the method: as §1

[6] = test system: mutant Mina53 (D329A/D333A); test: Microscale thermophoresis, mutant Mina53; assay type: binding; conditions: MST; D333A/D329A mutant vs WT; n=3 independent assays
Summary of the method: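 His-tagged Mina53 was titrated from 3 nM to 0.1 mM against 25 nM FITC-labelled H4R3me2a peptide. Mixtures were incubated 15 min in 30 mM Hepes, 150 mM NaCl, pH 7.5, then loaded into glass capillaries for microscale thermophoresis. KD was fitted from the thermophoresis response.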

[7] = biological target: Mina53 (Homo sapiens, UniProt Q8IUF8); test: Formaldehyde release assay; assay type: biochemical; conditions: AAPT (modified NASH), ex 355 nm / em 470 nm
Chain of Mina53 (Q8IUF8 whole entry): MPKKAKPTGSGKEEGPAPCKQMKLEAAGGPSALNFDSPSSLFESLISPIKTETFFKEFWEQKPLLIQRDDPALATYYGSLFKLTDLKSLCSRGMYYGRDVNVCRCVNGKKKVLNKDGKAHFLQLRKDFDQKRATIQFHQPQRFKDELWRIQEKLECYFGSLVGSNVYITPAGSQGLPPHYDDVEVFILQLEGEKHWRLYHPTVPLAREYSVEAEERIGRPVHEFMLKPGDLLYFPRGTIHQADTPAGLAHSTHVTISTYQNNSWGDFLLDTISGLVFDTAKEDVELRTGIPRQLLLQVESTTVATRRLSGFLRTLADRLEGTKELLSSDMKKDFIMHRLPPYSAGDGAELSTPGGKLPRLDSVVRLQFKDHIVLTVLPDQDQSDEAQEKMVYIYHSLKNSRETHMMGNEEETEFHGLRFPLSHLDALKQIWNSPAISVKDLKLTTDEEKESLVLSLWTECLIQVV
Summary of the method: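 After the demethylation reaction, samples were TCA-precipitated and 1% Tris buffer was added. An equal volume of AAPT buffer was added to the supernatant and incubated 30 min at room temperature. Formaldehyde was quantified against a standard curve from serial dilutions of 37% formaldehyde. Km and kcat were fitted to the Michaelis-Menten equation.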

[8] = test system: His-tagged Mina53; test: Pulldown of synthetic H4R3 peptides with purified His-tagged Mina53; assay type: binding; conditions: H4R3 peptides with different R3 modifications
[9] = test system: HEK293T nuclear proteins (H4R3me2a interactors); test: Proteome-wide photoaffinity capture, dimethyl labelling, LC-MS; assay type: binding, Homo sapiens; conditions: |log2 fold change| > 2, P < 0.05; vs peptide without pLeu
Summary of the method: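 HEK293T cells were lysed in RSB buffer and crude nuclei resuspended in crosslinking buffer (100 mM HEPES, 1.5 mM MgCl2, 150 mM KCl, pH 7.5). Nuclei received 100 µM biotinylated pLeu peptide in the dark, then 365 nm UV on ice. After washing and sonication, proteins were captured on streptavidin and washed stringently. Only proteins quantified in both replicates were kept, with two-tailed unpaired t-test P-values.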

Chain of His-tagged Mina53 (Myc-induced nuclear antigen 53), wild type (Q8IUF8 whole entry): as above

**Q.** Which “Dot-blot signal change with WT Mina53” value [1] does the source give for APATGGV-Kme3-KPHRYRP(Biotin) [H3K36me3] here?
**A.** modestly decreased

**Q.** What about the “Dot-blot signal change with mutant Mina53” value [2] of the same substance?
**A.** not mutant Mina53

**Q.** “His-tagged Mina53 (Myc-induced nuclear antigen 53), wild type (from UniProt Q8IUF8 1-465) (enzyme)” was tested. Which pKd [3] did it give?
**A.** 4.56

**Q.** How did the “Appearance of non-methylated peptide” value ([4]; H4R3me1 peptide as substrate) turn out when “SGR(Me1)GKGGKGLGKGGAKRHRKVGGK(Biotin) [H4R3me1]” was run?
**A.** modest non-methylated peptide appearance

**Q.** What about the “Dot-blot signal change with WT Mina53” value [1] of the same substance?
**A.** drastically decreased

**Q.** What about the “Dot-blot signal change with mutant Mina53” value [2] of the same substance?
**A.** not mutant Mina53

**Q.** With “SGR(Me2a)GKGGKGLGKGGAKRHRKVGGK(Biotin) [H4R3me2a]” as the substance, how does the “Peptide peak shift with mutant Mina53” value [5] read?
**A.** not mutant Mina53

**Q.** And the “Peptide peak shift (to mono-methylated peptide)” value ([4]; WT Mina53)?
**A.** 14 Da

**Q.** What about the “Dot-blot signal change with WT Mina53” value [1] of the same substance?
**A.** drastically decreased

**Q.** And the “Binding affinity of mutant Mina53” value [6]?
**A.** drastic loss of binding

**Q.** What about the “turn-over rate (kcat)” value [7] of the same substance?
**A.** 0.37 ± 0.08 s⁻¹

**Q.** What about the “Dot-blot signal change with mutant Mina53” value [2] of the same substance?
**A.** not mutant Mina53

**Q.** For “SGR(Me2s)GKGGKGLGKGGAKRHRKVGGK(Biotin) [H4R3me2s]”, which “Amount of peptide pulled down by Mina53” value [8] is on record?
**A.** in the smallest amount

**Q.** Which “Enrichment of SND1, SMNDC1 and PRMT1 in pLeu-containing peptide sample” value [9] does the source give for “pLeuGRme2aGKGGKGLGKGGAKKbio-NH2 [H4R3me2a-pLeu-biotin]” here?
**A.** enriched
